{"source": "PubChem BioAssay", "note": "Activity calls are given as the source filed them.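 How the source made its calls: active means GFP response above 150% of the DMSO control; inconclusive means Fewer than 70 cells counted for a yeast strain; inactive means the rest.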", "data": [{"assay": "LAP4-GFP expression modulators in yeast, confirmation, cell-based, cherry picks, flow cytometry, mother/daughter gates (AID 2271);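 further: ratio of sample to DMSO plate mean so 100% equals DMSO level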", "conditions": "S. cerevisiae LAP4-GFP strain, 3 h, measured here: mother cell gate response, at 10 µM, stronger effect = higher value, 100 means same as DMSO control", "outline": "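System: Alexa 633-stained baker's yeast GFP-fusion strain; quantity: 0.2 OD600 cells; timing: compound exposure 3 h at 30 °C, end-over-end rotation; detection: HT flow cytometry, GFP fluorescence channel; measure: per-gate (all, mother, daughter) GFP response vs DMSO; control set: DMSO-only negative wells, rapamycin 400 ng/mL positive wells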", "units": {"GFP response relative to DMSO": "%"}, "values": [{"compound": "Cc1ccc(C(=O)OCC(=O)Nc2ccccc2Sc2ccccc2)cc1C", "GFP response relative to DMSO": 97.2}, {"compound": "CCCCCCc1cc2cc(-c3nnc(-c4ccccc4OC)o3)c(=O)oc2cc1O", "GFP response relative to DMSO": 111}, {"compound": "O=C(OCn1ncc(Br)c(Br)c1=O)c1ccc(F)cc1", "GFP response relative to DMSO": 203}, {"compound": "CSc1ccc(-c2cc(=O)c3ccccc3o2)cc1", "GFP response relative to DMSO": 118}, {"compound": "c1cc2c(cc1C1CCCCC1)c1c3n2CCCNC3CCC1", "note": "(stereo not drawn)", "GFP response relative to DMSO": 102}, {"compound": "CCOC(=O)C1(CCCc2ccccc2)CCN(C(=O)c2cc(C)nn2CC)CC1", "GFP response relative to DMSO": 98.5}, {"compound": "Cn1cnnc1SCC(=O)Nc1nc(-c2ccc(F)cc2)cs1", "GFP response relative to DMSO": 97.3}, {"compound": "O=C1C=C(c2ccccc2)C(=O)N1Nc1ccccc1", "GFP response relative to DMSO": 113}, {"compound": "S=C(Sc1ccc(Cl)cc1)Sc1ccc(Cl)cc1", "GFP response relative to DMSO": 115}, {"compound": "O=C(O)c1ccc(N/N=C/c2c(F)cccc2Cl)cc1", "GFP response relative to DMSO": 124}, {"compound": "Cc1ccc(-c2csc(NC(=O)c3ccno3)n2)cc1", "GFP response relative to DMSO": 106}, {"compound": "Cc1nn(C)cc1C(C)NC(=O)c1cc(COc2ccc(F)c(F)c2)on1", "note": "(stereo not drawn)", "GFP response relative to DMSO": 96.2}, {"compound": "CN(O)/C=c1/ccc2c(n1)C(=O)C=CC=2", "GFP response relative to DMSO": 188}, {"compound": "CCOc1ccc(S(=O)(=O)n2ccnc2C)cc1", "GFP response relative to DMSO": 98.3}, {"compound": "CCCCN(CC)S(=O)(=O)c1ccc(C(=O)Nc2nnc(-c3ccccc3Cl)o2)cc1", "GFP response relative to DMSO": 98.3}, {"compound": "Oc1c(CN2CCCCC2)cc(Br)c2cccnc12", "GFP response relative to DMSO": 208}, {"compound": "O=C(O)c1ccc(N/N=C/C(Br)=C/c2ccccc2)cc1", "GFP response relative to DMSO": 130}, {"compound": "Cc1ccc(NC(=O)COc2ccc(Br)cc2C)cc1", "GFP response relative to DMSO": 104}, {"compound": "CCCn1c(=O)c(C(=O)Nc2ccccc2C(=O)OCC)c(O)c2ccccc21", "GFP response relative to DMSO": 97.4}, {"compound": "N#C/C(C(=O)Nc1ccc(Cl)cc1)=C(/S)Nc1ccccc1", "GFP response relative to DMSO": 104}, {"compound": "CN1/C(=C\\C(=O)c2cccc(S(=O)(=O)N3CCCCC3)c2)C(C)(C)c2ccccc21", "GFP response relative to DMSO": 94}, {"compound": "CCn1c(=O)c(C(=O)NCc2ccc(OC)cc2)c(O)c2ccccc21", "GFP response relative to DMSO": 97.4}, {"compound": "C/C(=N/NS(=O)(=O)c1ccccc1)c1ccc(NC(=O)C(F)(F)F)cc1", "GFP response relative to DMSO": 94.6}, {"compound": "CS(=O)(=O)c1nc(-c2ccccc2)cc(C(F)(F)F)n1", "GFP response relative to DMSO": 189}, {"compound": "CCOc1ccc(/C=C/C(=O)c2c(O)cc(C)oc2=O)cc1", "GFP response relative to DMSO": 126}, {"compound": "CCCc1[nH]nc2c1C(c1cccnc1)C(C#N)=C(N)O2", "note": "(stereo not drawn)", "GFP response relative to DMSO": 98.3}, {"compound": "O=C1CC(Sc2nnc(-c3ccccc3)o2)C(=O)N1c1ccccc1", "note": "(stereo not drawn)", "GFP response relative to DMSO": 107}, {"compound": "O=C(NNC(=O)C1CCCCC1)C(=O)NC1CCCCC1", "GFP response relative to DMSO": 97.5}, {"compound": "Cc1ccc(/C(C#N)=C\\c2ccc(N3CCOCC3)o2)cc1", "GFP response relative to DMSO": 103}, {"compound": "N/C(Cc1ccc(Cl)c(Cl)c1)=N\\OC(=O)c1cccs1", "GFP response relative to DMSO": 206}, {"compound": "Cn1cc([N+](=O)[O-])c(C(=O)Nc2nc(-c3ccc(Cl)cc3)cs2)n1", "GFP response relative to DMSO": 102}, {"compound": "CCCOc1ccc(C(=O)NNC(=S)NC(=O)c2ccccc2)cc1", "GFP response relative to DMSO": 150}, {"compound": "COc1ccc(N2C(=O)c3cccc4cccc(c34)C2=O)nn1", "GFP response relative to DMSO": 91.1}, {"compound": "Clc1ccc(OCCn2cnc3ccccc32)c(Cl)c1", "GFP response relative to DMSO": 142}, {"compound": "N#C/C(=C\\c1ccccn1)c1nc2ccccc2s1", "GFP response relative to DMSO": 589}, {"compound": "COc1ccc(S(=O)(=O)NCC(=O)N(CC(=O)NCc2ccco2)Cc2ccc(F)cc2)cc1", "GFP response relative to DMSO": 100}, {"compound": "Cc1cc(OCc2ccc(C(=O)NN=C3CCCC3)cc2)ccc1Cl", "GFP response relative to DMSO": 135}, {"compound": "CCCCC(=O)NNC(=S)NC(=O)c1ccc(C)cc1", "GFP response relative to DMSO": 233}, {"compound": "Cc1ccc(N2C(=O)C3C4C=CC(CNC(=S)Nc5ccc(F)cc5)(O4)C3C2=O)cc1", "note": "(stereo not drawn)", "GFP response relative to DMSO": 103}]}, {"assay": "modulators of MEP2-GFP levels in yeast, confirmation, S. cerevisiae, flow cytometry GFP, cherry picks (AID 2272);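 further: ratio of well signal to plate DMSO mean so 100% equals DMSO level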", "conditions": "S. cerevisiae MEP2-GFP strain, 3 h, at 10 µM, stronger effect = higher value", "values": [{"compound": "Cc1ccc(C(=O)OCC(=O)Nc2ccccc2Sc2ccccc2)cc1C", "GFP response vs DMSO": "96.6% (inactive)"}, {"compound": "CCCCCCc1cc2cc(-c3nnc(-c4ccccc4OC)o3)c(=O)oc2cc1O", "GFP response vs DMSO": "106% (inactive)"}, {"compound": "O=C(OCn1ncc(Br)c(Br)c1=O)c1ccc(F)cc1", "GFP response vs DMSO": "116% (inactive)"}, {"compound": "CSc1ccc(-c2cc(=O)c3ccccc3o2)cc1", "GFP response vs DMSO": "95.2% (inactive)"}, {"compound": "c1cc2c(cc1C1CCCCC1)c1c3n2CCCNC3CCC1", "note": "(stereo not drawn)", "GFP response vs DMSO": "111% (inactive)"}, {"compound": "CCOC(=O)C1(CCCc2ccccc2)CCN(C(=O)c2cc(C)nn2CC)CC1", "GFP response vs DMSO": "97.5% (inactive)"}, {"compound": "Cn1cnnc1SCC(=O)Nc1nc(-c2ccc(F)cc2)cs1", "GFP response vs DMSO": "103% (inactive)"}, {"compound": "O=C1C=C(c2ccccc2)C(=O)N1Nc1ccccc1", "GFP response vs DMSO": "102% (inactive)"}, {"compound": "S=C(Sc1ccc(Cl)cc1)Sc1ccc(Cl)cc1", "GFP response vs DMSO": "112% (inactive)"}, {"compound": "O=C(O)c1ccc(N/N=C/c2c(F)cccc2Cl)cc1", "GFP response vs DMSO": "108% (inactive)"}, {"compound": "Cc1ccc(-c2csc(NC(=O)c3ccno3)n2)cc1", "GFP response vs DMSO": "99% (inactive)"}, {"compound": "Cc1nn(C)cc1C(C)NC(=O)c1cc(COc2ccc(F)c(F)c2)on1", "note": "(stereo not drawn)", "GFP response vs DMSO": "100% (inactive)"}, {"compound": "CN(O)/C=c1/ccc2c(n1)C(=O)C=CC=2", "GFP response vs DMSO": "115% (inactive)"}, {"compound": "CCOc1ccc(S(=O)(=O)n2ccnc2C)cc1", "GFP response vs DMSO": "102% (inactive)"}, {"compound": "CCCCN(CC)S(=O)(=O)c1ccc(C(=O)Nc2nnc(-c3ccccc3Cl)o2)cc1", "GFP response vs DMSO": "109% (inactive)"}, {"compound": "Oc1c(CN2CCCCC2)cc(Br)c2cccnc12", "GFP response vs DMSO": "118% (inactive)"}, {"compound": "O=C(O)c1ccc(N/N=C/C(Br)=C/c2ccccc2)cc1", "GFP response vs DMSO": "97.5% (inactive)"}, {"compound": "Cc1ccc(NC(=O)COc2ccc(Br)cc2C)cc1", "GFP response vs DMSO": "104% (inactive)"}, {"compound": "CCCn1c(=O)c(C(=O)Nc2ccccc2C(=O)OCC)c(O)c2ccccc21", "GFP response vs DMSO": "108% (inactive)"}, {"compound": "N#C/C(C(=O)Nc1ccc(Cl)cc1)=C(/S)Nc1ccccc1", "GFP response vs DMSO": "101% (inactive)"}, {"compound": "CN1/C(=C\\C(=O)c2cccc(S(=O)(=O)N3CCCCC3)c2)C(C)(C)c2ccccc21", "GFP response vs DMSO": "100% (inactive)"}, {"compound": "CCn1c(=O)c(C(=O)NCc2ccc(OC)cc2)c(O)c2ccccc21", "GFP response vs DMSO": "106% (inactive)"}, {"compound": "C/C(=N/NS(=O)(=O)c1ccccc1)c1ccc(NC(=O)C(F)(F)F)cc1", "GFP response vs DMSO": "99.5% (inactive)"}, {"compound": "CS(=O)(=O)c1nc(-c2ccccc2)cc(C(F)(F)F)n1", "GFP response vs DMSO": "146% (inactive)"}, {"compound": "CCOc1ccc(/C=C/C(=O)c2c(O)cc(C)oc2=O)cc1", "GFP response vs DMSO": "106% (inactive)"}, {"compound": "CCCc1[nH]nc2c1C(c1cccnc1)C(C#N)=C(N)O2", "note": "(stereo not drawn)", "GFP response vs DMSO": "96.2% (inactive)"}, {"compound": "O=C1CC(Sc2nnc(-c3ccccc3)o2)C(=O)N1c1ccccc1", "note": "(stereo not drawn)", "GFP response vs DMSO": "102% (inactive)"}, {"compound": "O=C(NNC(=O)C1CCCCC1)C(=O)NC1CCCCC1", "GFP response vs DMSO": "112% (inactive)"}, {"compound": "Cc1ccc(/C(C#N)=C\\c2ccc(N3CCOCC3)o2)cc1", "GFP response vs DMSO": "109% (inactive)"}, {"compound": "N/C(Cc1ccc(Cl)c(Cl)c1)=N\\OC(=O)c1cccs1", "GFP response vs DMSO": "122% (inactive)"}, {"compound": "Cn1cc([N+](=O)[O-])c(C(=O)Nc2nc(-c3ccc(Cl)cc3)cs2)n1", "GFP response vs DMSO": "106% (inactive)"}, {"compound": "CCCOc1ccc(C(=O)NNC(=S)NC(=O)c2ccccc2)cc1", "GFP response vs DMSO": "128% (inactive)"}, {"compound": "COc1ccc(N2C(=O)c3cccc4cccc(c34)C2=O)nn1", "GFP response vs DMSO": "97.8% (inactive)"}, {"compound": "Clc1ccc(OCCn2cnc3ccccc32)c(Cl)c1", "GFP response vs DMSO": "89.9% (inactive)"}, {"compound": "N#C/C(=C\\c1ccccn1)c1nc2ccccc2s1", "GFP response vs DMSO": "1020% (active)"}, {"compound": "COc1ccc(S(=O)(=O)NCC(=O)N(CC(=O)NCc2ccco2)Cc2ccc(F)cc2)cc1", "GFP response vs DMSO": "99% (inactive)"}, {"compound": "Cc1cc(OCc2ccc(C(=O)NN=C3CCCC3)cc2)ccc1Cl", "GFP response vs DMSO": "120% (inactive)"}, {"compound": "CCCCC(=O)NNC(=S)NC(=O)c1ccc(C)cc1", "GFP response vs DMSO": "134% (inactive)"}, {"compound": "Cc1ccc(N2C(=O)C3C4C=CC(CNC(=S)Nc5ccc(F)cc5)(O4)C3C2=O)cc1", "note": "(stereo not drawn)", "GFP response vs DMSO": "108% (inactive)"}]}]}
